This is a sample that favours compounds with a hit; in the whole collection about 4.2% have one here.
AI-2 QS modul: Vibrio harveyi AI-2 quorum sensing modulation; Vibrio harveyi JMH597 AI-2 luminescence/OD600 ratio, 9 h; stronger effect = lower value; strain lacks LuxN and CqsS sensors; 0 = neutral-control median; AID 2094; activity change, % at 7.5 µM; 300,000 compounds, 0.4% hits; in the data active = activity change below about -75%, passing the limit was not always enough; inconclusive = no clear call, values can overlap the other calls;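 also: luminescence divided by OD600 gain over 9 h not by final OD600 alone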
hERG protect: hERG (human) protection from proarrhythmic block; Q12809; CHO-hERG, FluxOR thallium flux, dofetilide IC70 present; activation (rescue from dofetilide block), less the hit threshold, % at 10 µM; 310,000 compounds, 0.51% hits; AID 1511;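 active = activation above the mean of controls blocked by dofetilide plus 5 SD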;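 also: thallium influx through hERG after potassium depolarization seen as dye fluorescence rise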
KCC2 mod: modulators of human KCC2 chloride dependent transport; KCC2 cells, thallium flux FluoZin-2 fluorescence; AID 1456; Q9H2X9; B-score of Tl+ flux slope (higher = more flux/activation; lower = inhibition) at 10 µM; 190,000 compounds, 2.2% hits;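 active = thallium flux slope and its plate-corrected score both differing from the plate sample mean at a set confidence after two filtering rounds, in either direction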;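 also: slope of fluorescence scaled to starting intensity during 10 to 20 s after thallium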
KCNQ1 pot: human KCNQ1 channel potentiation or activation; CHO-K1 KCNQ1, thallium flux FluxOR fluorescence; stronger effect = higher value; 310,000 compounds, 0.35% hits; B-score at 10 µM; AID 2648;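 active = fluorescence ratio B-score, a plate-corrected score, at least three library SD, with initial intensity B-score within 5 SD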
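Assay system: stable KCNQ1 CHO-K1 line; medium: assay buffer, equal DMSO in all wells; timing: 90 min dye loading and 20 min compound exposure, both at room temperature; technique: kinetic FluxOR thallium fluorescence, 10-s 1-Hz baseline, 110-s post-stimulus read; read-out basis: B score of baseline-normalized fluorescence ratio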
SUMO Mot1 rescue: SUMOylation pathway inhibition by Mot1-301 growth rescue | 320,000 compounds, 1% hits | S. cerevisiae Mot1-301 growth rescue, ATP luminescence, 38.5C; percent above DMSO median, 100 means doubled | AID 2716 | growth rescue, % at 18.8 µM;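 active = every valid replicate shows activation above 250% relative to neutral control wells; inactive = the rest, any valid replicate at or below 250%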
KCNQ1 block: inhibitors of human KCNQ1 potassium channel; 310,000 compounds, 1.3% hits; AID 2642; CHO-K1 KCNQ1, FluxOR thallium flux fluorescence; stronger effect = higher value; B-score at 10 µM;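 active = compounds whose thallium flux B-score, printed positive for inhibition, exceeds three library SD while starting fluorescence stays within three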;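 also: channel opened by potassium depolarization with thallium stimulus after 20 min compound exposure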
KCC2 secondary: KCC2 (human) modulation, secondary assay | shares compounds with KCC2 mod | HEK293-KCC2, thallium flux, FluoZin2 fluorescence; stronger effect = higher value | normalised thallium flux (F/F0 slope) at 10 µM | 3,700 compounds, 15% hits;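 active = thallium flux slope above the same plate's solvent-only control mean plus 3 SD; inconclusive = the two replicate wells disagree; inactive = no significant difference from solvent-only control wells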
KCC2 bumet counter: thallium flux persisting under bumetanide in KCC2 cells, counter-screen secondary assay | shares compounds with KCC2 mod | HEK293-KCC2 + bumetanide/ouabain, thallium flux FluoZin2; stronger effect = higher value | normalized thallium flux at 10 µM | 3,700 compounds, 49% hits;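 active = thallium entry rate above the same plate's blocked-transporter control wells by more than 3 SD; inconclusive = the two repeat wells disagree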;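 also: raw slope of fluorescence over initial fluorescence between 10 and 20 s after thallium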
KCC2 secondary2: confirmation of human KCC2 transport modulators | shares compounds with KCC2 mod | HEK293-KCC2, thallium flux FluoZin2 fluorescence; actives lie on both sides; F/F0 rise rate, 10–20 s post-thallium | normalized thallium flux at 10 µM | 3,700 compounds, 23% hits;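 active = thallium flux slope more than 3 SD above or below the plate's solvent-only control mean, mostly below; inconclusive = the two repeat wells disagreed; inactive = no significant shift from solvent-only controls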
HEK293 Tl flux: acts in parental HEK cells, KCC2 counter-screen. 3,700 compounds, 46% hits. AID 1716. HEK293 parental cells, thallium flux FluoZin2, ouabain; baseline-ratio fluorescence slope, 10–20 s after thallium. shares compounds with KCC2 mod. thallium flux rate (normalised fluorescence) at 10 µM;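 active = thallium flux rate significantly above the same plate's solvent-only control wells, beyond their mean plus 3 SD; inconclusive = the two replicate wells gave conflicting results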
KCC2 ouabain: confirmation of human KCC2 modulators with ouabain. 3,700 compounds, 48% hits. raw Tl+ flux slope (below DMSO = inhibition, above = activation) at 10 µM. shares compounds with KCC2 mod. HEK293-KCC2, thallium flux FluoZin2 fluorescence; bidirectional: low = inhibitor, high = activator;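 active = thallium flux slope beyond 3 SD from same-plate DMSO control mean in most replicates, usually higher, sometimes lower; inconclusive = repeat tests gave conflicting results; inactive = no significant difference from controls in most replicates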;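 also: slope of initial-normalized fluorescence between seconds 10 and 20 after thallium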
HEK counter2: parental HEK flux effect, counter-screen 2 | shares compounds with KCC2 mod | HEK293 parental, thallium flux FluoZin-2 fluorescence slope | thallium flux slope at 10 µM | 3,700 compounds, 33% hits;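 active = thallium flux slope above the same plate's solvent-control mean plus 3 SD in both duplicate wells; inconclusive = duplicate wells that disagreed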;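 also: run without ouabain in cells lacking the KCC2 cotransporter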
Each line names hits and unclear results; the compound was inactive in the other large screens (follow-up assays come after a bar, where shown).

CCCCC(=O)NC(=S)Nc1c(C)cc(Br)cc1C	none
Cc1sc2ncnc(SCC#N)c2c1C	KCC2 mod 4.5 | KCC2 secondary inactive | KCC2 bumet counter 0.016 | KCC2 secondary2 inactive | HEK293 Tl flux 0.0099 | KCC2 ouabain inconclusive | HEK counter2 inconclusive
Cc1ccccc1-c1nc(CN2CCCC(C(=O)NCCCN3CCOCC3)C2)c(C)o1 (configuration not stated)	none (no result: KCC2 mod)
CC(CCc1ccccc1)NC(=O)C1CCCN(c2nnc(-n3cccc3)s2)C1 (configuration not stated)	KCC2 mod -4.37 | KCC2 secondary inactive | KCC2 bumet counter inactive | KCC2 secondary2 inactive | HEK293 Tl flux inactive | KCC2 ouabain 0.0148 | HEK counter2 inactive
O=[N+]([O-])c1ccc(S(=O)(=O)Nc2ccccn2)cc1	none (no result: KCC2 mod)
CCCn1nc([N+](=O)[O-])c(C(C#N)c2nc3ccccc3s2)c(Cl)c1=O (configuration not stated)	KCC2 mod -6.05, KCNQ1 block 14 | KCC2 secondary inactive | KCC2 bumet counter 0.0059 | KCC2 secondary2 inconclusive | HEK293 Tl flux 0.00582 | KCC2 ouabain 0.0113 | HEK counter2 0.00812
CN1CCN(c2nc3c(c(=O)[nH]c(=O)n3C)n2Cc2ccc(Cl)cc2)CC1	none (no result: KCC2 mod)
O=C(Nc1nnc(SCc2ccc(F)cc2)s1)C1Cc2ccccc2CN1C(=O)c1ccco1 (configuration not stated)	KCC2 mod -3.3 | KCC2 secondary inactive | KCC2 bumet counter inactive | KCC2 secondary2 0.025 | HEK293 Tl flux inactive | KCC2 ouabain 0.017 | HEK counter2 inactive
Cn1cc(Br)c(C(=O)Nc2c(F)c(F)c(F)c(F)c2F)n1	KCC2 mod -3.6 | KCC2 secondary inconclusive | KCC2 bumet counter inconclusive | KCC2 secondary2 inactive | HEK293 Tl flux inactive | KCC2 ouabain inactive | HEK counter2 inactive
Cc1cc2cc(C(c3nnnn3Cc3ccccc3)N3CCc4ccccc43)c(=O)[nH]c2cc1C (configuration not stated)	none (no result: KCC2 mod) | KCC2 secondary inactive | KCC2 bumet counter inactive | KCC2 secondary2 inactive | HEK293 Tl flux inactive | KCC2 ouabain 0.0138 | HEK counter2 inactive
Clc1c(Cl)c(Cl)c2n[nH]nc2c1Cl	KCC2 mod -6.7 (no result: AI-2 QS modul) | KCC2 secondary inconclusive | KCC2 bumet counter inactive | KCC2 secondary2 inconclusive | HEK293 Tl flux 0.0034 | KCC2 ouabain 0.013 | HEK counter2 0.0074
CNc1ccc(/C=C(\CCC(=O)O)c2nc3ccccc3s2)cc1[N+](=O)[O-]	KCC2 mod -5.47 | KCC2 secondary inactive | KCC2 bumet counter inactive | KCC2 secondary2 0.0248 | HEK293 Tl flux inactive | KCC2 ouabain 0.0127 | HEK counter2 inactive
O=C1CS/C(=C/C(=O)c2cccc(Cl)c2)N1	KCC2 mod 6.79 | KCC2 secondary inconclusive | KCC2 bumet counter 0.0236 | KCC2 secondary2 inactive | HEK293 Tl flux 0.0111 | KCC2 ouabain 0.0513 | HEK counter2 0.0112
CC(=O)Nc1ccc(S(=O)(=O)N2CCC(NC(=O)C(Cc3ccccc3F)NC(C)=O)CC2)cc1 (configuration not stated)	none (no result: KCC2 mod, SUMO Mot1 rescue)
N#Cc1sc(C(N)=O)c(-c2ccccc2)c1-c1ccccc1	KCC2 mod 5.1 | KCC2 secondary inactive | KCC2 bumet counter inactive | KCC2 secondary2 inactive | HEK293 Tl flux inactive | KCC2 ouabain inactive | HEK counter2 inactive
O=S(=O)(Nc1ncnc2sc3c(c12)CCC3)c1ccc2ccccc2c1	KCC2 mod -3.1 (no result: AI-2 QS modul, hERG protect, KCNQ1 pot, SUMO Mot1 rescue, KCNQ1 block) | KCC2 secondary inactive | KCC2 bumet counter 0.0056 | KCC2 secondary2 inactive | HEK293 Tl flux inactive | KCC2 ouabain inactive | HEK counter2 inactive
Cc1ccc(OCC(=O)NNC(=S)NC(=O)C(C)(C)C)c(Br)c1	KCC2 mod 49.9, KCNQ1 pot 9 | KCC2 secondary 0.0253 | KCC2 bumet counter 0.098 | KCC2 secondary2 inconclusive | HEK293 Tl flux 0.0683 | KCC2 ouabain 0.065 | HEK counter2 0.0243
O=C(O)c1ccc(/C=N/n2cc(-c3ccccc3)[nH]c2=S)cc1	none
O=C(C1CCCO1)N(c1cccc(Cl)c1)C1C=CS(=O)(=O)C1 (configuration not stated)	none
O=C(Oc1c(-c2ccccc2)c(=O)n2c3c(cccc13)CC2)c1ccccc1	KCC2 mod -4.38 | KCC2 secondary inactive | KCC2 bumet counter inactive | KCC2 secondary2 inactive | HEK293 Tl flux 0.00537 | KCC2 ouabain 0.0132 | HEK counter2 0.00724
CC1CCC2(CC1)C(Nc1cccc(Cl)c1)=NC(=S)N2CC#N (configuration not stated)	KCC2 mod 19 | KCC2 secondary 0.0097 | KCC2 bumet counter 0.05 | KCC2 secondary2 0.055 | HEK293 Tl flux 0.052 | KCC2 ouabain 0.045 | HEK counter2 0.041
CCN(CC)c1ccc(C(=O)OCC(=O)N(C)Cc2ccccc2)cc1	KCC2 mod -4.1 | KCC2 secondary inactive | KCC2 bumet counter inactive | KCC2 secondary2 inactive | HEK293 Tl flux inactive | KCC2 ouabain 0.015 | HEK counter2 inactive
CC(C)(C)NC(=O)C(=O)NNC(=O)c1cccc(F)c1	KCC2 mod 20.8 (no result: SUMO Mot1 rescue) | KCC2 secondary inactive | KCC2 bumet counter 0.0254 | KCC2 secondary2 0.0385 | HEK293 Tl flux 0.0238 | KCC2 ouabain 0.0319 | HEK counter2 0.0255
Cc1nc2ccccc2nc1N1CCCC1	none
CC(C)N1C(=O)C2C(C(=O)NCc3ccccc3)C3C=CC2(O3)C1C(=O)NC(C)(C)C (configuration not stated)	KCC2 mod 2.8 | KCC2 secondary inactive | KCC2 bumet counter inactive | KCC2 secondary2 inactive | HEK293 Tl flux inactive | KCC2 ouabain inactive | HEK counter2 inactive
CN(c1ccccc1)c1ccc(/C=C(\CCC(=O)O)c2nc3ccccc3s2)cc1[N+](=O)[O-]	KCC2 mod -6.94 | KCC2 secondary inactive | KCC2 bumet counter inactive | KCC2 secondary2 0.0212 | HEK293 Tl flux inactive | KCC2 ouabain 0.0117 | HEK counter2 inactive
Cc1cc(SC(C)C(=O)NCC(=O)Nc2ccc(F)c(F)c2F)nc2ccccc12 (configuration not stated)	none

High-throughput results deposited in PubChem by several laboratories.
